High-throughput results: PubChem BioAssay, The Scripps Research Institute Molecular Screening Center
Sampled rows, rich in hits. Any-hit rate of the full collection: about 2.7%.
PfM18AAP inh-1 – PfM18AAP inhibitors, malaria aminopeptidase, primary screen, biochemical, QFRET, recombinant enzyme; H-Glu-NHMec fluorogenic cleavage; M18 aspartyl aminopeptidase (Plasmodium falciparum 3D7); AID 1822, 2009; inhibition, % at 7.35 µM; 290,000 tested, 1.2% active;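 active = inhibition above the campaign mean inhibition over all tested compounds plus 3 SD, cut at about 28% in these data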
VIM-2 inhibitor – VIM-2 metallo-beta-lactamase inhibitors, primary screen, biochemical, epi-absorbance readout, Pseudomonas aeruginosa enzyme; inhibition, % at 5.6 µM; purified VIM-2, nitrocefin hydrolysis, epi-absorbance fluorescence; 290,000 tested, 0.89% active; AID 1527, 2009;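 active = inhibition above the mean of all tested compounds plus 3 SD, cutoff set per screening run, cut at about 7.5% in these data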;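 note: red hydrolysis product quenches plate fluorescence so inhibitors raise well fluorescence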
IMP-1 inhibitor – IMP-1 metallo-beta-lactamase inhibitors, primary screen, biochemical, epi-absorbance readout, Pseudomonas aeruginosa enzyme. purified IMP-1, nitrocefin hydrolysis, epi-absorbance fluorescence. inhibition, % at 5.6 µM. 290,000 tested, 0.45% active;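 active = inhibition above the mean plus 3 SD of all compounds in the same screening run, cut at about 4.5% in these data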
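assay system = purified recombinant IMP-1 metallo-beta-lactamase enzyme | schedule = 15 min preincubation plus 25 min reaction at 25 °C | signal = Epi-absorbance fluorescence, 480 nm excitation, 530 nm emission | read-out basis = percent inhibition from optical density relative to buffer-blank wells | controls = IMP-1 with DMSO as 0%, enzyme-free DMSO as 100%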
CTSL1 counter-1 – Fasciola hepatica cathepsin L1 inhibitors, primary screen, counter-screen for PFM18AAP inhibitor project, biochemical, QFRET, fluorogenic peptide substrate; inhibition, % at 5.96 µM; AID 1906, 2009; 300,000 tested, 0.49% active; recombinant F. hepatica cathepsin L1, Z-Leu-Arg-MCA fluorescence;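 active = inhibition above the mean of all tested compounds plus 3 SD, set per screening campaign, cut at about 17% in these data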
PfM18AAP inh-2 – PfM18AAP inhibitors, malaria aminopeptidase, confirmation, biochemical, QFRET, recombinant enzyme, triplicate. shares compounds with PfM18AAP inh-1. H-Glu-NHMec fluorogenic cleavage. inhibition, % at 7.35 µM. 2,400 tested, 28% active;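 active = mean inhibition over replicate wells above the hit cutoff set for the earlier primary screen, cut at about 29% in these data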
CTSL1 counter-2 – cathepsin L1 inhibitors, retest, confirmation, counter-screen for PFM18AAP inhibitor project, biochemical, QFRET, triplicate; shares compounds with PfM18AAP inh-1; purified cathepsin L1, Z-Leu-Arg-MCA fluorescence; inhibition, % at 5.96 µM; 2,400 tested, under 10 active; AID 2178, 2009;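 active = average inhibition across replicates above the hit cutoff set in the earlier primary screen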
Target sequence (P07711 whole entry, looked up): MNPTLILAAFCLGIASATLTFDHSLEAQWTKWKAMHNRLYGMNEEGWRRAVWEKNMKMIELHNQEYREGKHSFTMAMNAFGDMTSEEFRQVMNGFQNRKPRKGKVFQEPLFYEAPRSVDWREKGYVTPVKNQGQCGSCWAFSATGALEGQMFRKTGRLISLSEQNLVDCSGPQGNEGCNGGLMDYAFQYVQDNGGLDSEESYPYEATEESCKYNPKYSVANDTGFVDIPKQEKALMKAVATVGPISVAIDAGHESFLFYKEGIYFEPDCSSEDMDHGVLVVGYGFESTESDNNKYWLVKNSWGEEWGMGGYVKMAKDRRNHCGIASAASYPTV
A number is an active result; - = inactive; . = no result shown.

SMILES	PfM18AAP inh-1	VIM-2 inhibitor	IMP-1 inhibitor	CTSL1 counter-1	PfM18AAP inh-2	CTSL1 counter-2
Cc1cc(C)c2c(=O)n(CC(=O)Nc3ccc(Cl)cc3)sc2n1	56.9	-	-	-	46.8	-
CCOC(=O)c1cc(Br)c(=O)n2ccccc12	-	-	-	-	.	.
Oc1ccc(/C=N/NC(=S)NCCN2CCOCC2)c(O)c1	52.1	-	-	-	-	-
Cc1ccc(S(=O)(=O)Nc2ccccn2)cc1[N+](=O)[O-]	-	-	-	-	.	.
O=C1CC(c2ccccc2)=NN1c1nc(-c2ccccc2)cs1	32.7	-	-	-	-	-
COCc1cc(C)c(C#N)c(=S)[nH]1	31.8	-	-	-	34.8	-
CCCCCCCOc1ccc(OC(=O)c2ccncc2)cc1	-	-	-	-	.	.
COc1ccc(Cl)cc1NC(=O)CN(C)C(=O)Cn1cnc2c1c(=O)n(C)c(=O)n2C	.	.	.	-	.	.
CC(C(=O)NC1CCCCC1)N1CCN(C)CC1 (configuration not stated)	-	-	-	-	.	.
Cc1c(C(=O)Nc2ccc(S(=O)(=O)N3CCOCC3)cc2)cccc1[N+](=O)[O-]	-	-	-	-	.	.
Cc1nnc(N2C(=O)c3cccc4cccc(c34)C2=O)s1	-	-	-	-	.	.
Cc1ccc(C2=Nc3ccccc3SC(c3cccc([N+](=O)[O-])c3)C2)cc1 (configuration not stated)	32.6	-	-	-	-	-
O=C(CSc1nnc(NC(=O)Cc2ccccc2)s1)NCC1CCCO1 (configuration not stated)	-	-	-	-	.	.
NC(=O)c1sc2nc3c(c(-c4ccco4)c2c1N)CCC3	32.5	-	-	-	-	-
COc1cccc(/C=C2\Sc3ccc(C(=O)NCc4cccnc4)cc3N(C)C2=O)c1	-	-	-	-	.	.
O=C(NNS(=O)(=O)c1ccccc1F)c1ccccc1-n1cccc1	-	-	-	-	.	.
O=c1c2cn[nH]c2[nH]c(=S)n1-c1ccccc1F	57	-	-	-	-	-
COc1ccc(NC(=S)NCCCN2CCCC2)cc1Cl	-	-	-	-	.	.
COc1ccc(C)cc1NC(=O)Nn1cnnc1	62.4	-	-	-	56.4	-
O=c1cc(-c2ccccc2Cl)oc2cccc(O)c12	-	-	-	-	.	.
O=C(Nn1cnnc1)C1Cc2ccccc2CN1S(=O)(=O)c1ccc(F)cc1 (configuration not stated)	39.4	-	-	-	32.6	-
COc1cnc(-c2ccccn2)nc1Oc1ccc(Cl)cc1	-	-	-	-	.	.
Cc1ccnc(Nc2nc(-c3ccc(O)c(O)c3)cs2)c1	62	-	-	-	47	-
Cc1c(C(=O)O)cccc1-c1ccc(/C=N/n2cnnc2)o1	34.9	-	-	-	-	-
COC(=O)c1cc(O)c(O)c(O)c1	32.4	-	-	-	-	-
SMILES	PfM18AAP inh-1	VIM-2 inhibitor	IMP-1 inhibitor	CTSL1 counter-1	PfM18AAP inh-2	CTSL1 counter-2
CC(=O)/C(=N\Nc1ccc(C)cc1)N1CCOCC1	55	-	-	-	-	-
N#Cc1c(NC(=O)CSc2ccccn2)oc(-c2ccccc2)c1-c1ccccc1	50	-	-	-	-	-
Cc1c(Cc2ccccc2)c(=O)oc2c(O)c(O)ccc12	47	-	-	.	-	-
Cc1ccc(C)c(C(=O)COC(=O)CN2C(=O)C3C4CCC(C4)C3C2=O)c1 (configuration not stated)	-	-	-	-	.	.
Cc1ccccc1NC(=O)Nc1ccc2c(c1)CCC2	-	-	-	-	.	.
NS(=O)(=O)c1ccc(NNC(=O)c2sccc2Cl)cc1	52	-	-	-	-	-
CCc1ccccc1NC(=S)Nn1cnnc1	76	-	-	.	70	-
CCOc1ccc(CCNC(=O)COC(=O)/C=C/c2ccc(OCC#N)c(OC)c2)cc1OCC	-	-	-	-	.	.
O=c1[nH]cnc2sc3c(c12)CCN(Cc1ccccc1)C3	-	-	-	-	.	.
Cc1ccc(N2C(=O)c3ccccc3C2C(=O)c2cc(C)ccc2O)cc1 (configuration not stated)	55	-	-	-	-	-
CC(=O)C(C(C)=O)c1c(Cl)c(O)c(O)c2c(C(=O)c3ccccc3)coc12	55	-	-	-	55	-
